Reference: ChEMBL document CHEMBL4024801, “Synthesis and Structure-Activity Relationship (SAR) Studies of Novel Pyrazolopyridine Derivatives as Inhibitors of Enterovirus Replication” (J Med Chem, 2018)

Key:
[1] = test system: Poliovirus 1; assay: Antiviral activity against Poliovirus 1 infected in human HeLa-RW cells assessed as protection against virus-induced cytopathic effect after 3 to 4 days by crystal violet staining-based spectrophotometric method; type: functional, cell-based; conditions: Enterovirus C
Summary of the method: (§1)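 HeLa-RW cells grown in DMEM with penicillin, streptomycin, glutamine and 10% FBS. They were infected at a low MOI pre-set to give full CPE in 3-4 days. Compound in DMSO was added as serial 2-fold dilutions (7 points), each in triplicate. When control CPE was maximal, cells were fixed with 4% formaldehyde, stained with 0.25% crystal violet and read at OD590. EC50 came from a four-parameter or sigmoidal fit.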

[2] = Cytotoxicity against human HeLa-RW cells after 3 to 4 days by crystal violet staining-based spectrophotometric method; type: cell-based; conditions: hela-rw
Summary of the method: (§2)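 Uninfected cells (HeLa-RW or LLC-MK2, in DMEM with penicillin, streptomycin, glutamine and 10% FBS) were exposed to serial 2-fold compound dilutions for the same period as the CPE assay. They were then fixed with formaldehyde, stained with crystal violet and read by OD590 spectrophotometry to derive CC50. Values are means ± s.d. of 3 experiments, or the average of triplicates in one.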

[3] = test system: LLC-MK2; assay: Cytotoxicity against monkey LLC-MK2 cells after 3 to 4 days by crystal violet staining-based spectrophotometric method; type: cell-based, Macaca mulatta; conditions: rhesus monkey; summary of the method: as §2
[4] = test system: Poliovirus 3; assay: Antiviral activity against Poliovirus 3 infected in human HeLa-RW cells assessed as protection against virus-induced cytopathic effect after 3 to 4 days by crystal violet staining-based spectrophotometric method; type: functional, cell-based; conditions: Enterovirus C; summary of the method: as §1
[5] = test system: Coxsackievirus B3; assay: Antiviral activity against Coxsackievirus B3 infected in human HeLa-RW cells assessed as protection against virus-induced cytopathic effect after 3 to 4 days by crystal violet staining-based spectrophotometric method; type: functional, cell-based; conditions: Enterovirus B; summary of the method: as §1
[6] = Selectivity index, ratio of CC50 for human HeLa-RW cells to EC50 for Coxsackievirus B3; type: toxicity; conditions: read-out: Ratio CC50/EC50
Summary of the method: (§3)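 HeLa-RW cells in DMEM with 10% FBS were used for both arms. For EC50, cells were infected with CVB3-H3 at a low MOI giving full CPE in 3–4 days and exposed to 2-fold compound dilutions, in triplicate, with a 7-point fit. For CC50, uninfected cells got 2-fold dilutions for the same period. Both arms were fixed, crystal violet-stained and read at OD590.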

[7] = test system: Enterovirus A71; assay: Antiviral activity against Enterovirus A71 infected in monkey LLC-MK2 cells assessed as protection against virus-induced cytopathic effect after 3 to 4 days by crystal violet staining-based spectrophotometric method; type: functional, cell-based; conditions: Enterovirus A
Summary of the method: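 EV-A71 was tested in LLC-MK2 cells grown in DMEM with 10% FBS, penicillin, streptomycin and glutamine, at a low MOI preset to give full CPE in 3–4 days. Compound was dissolved in DMSO and diluted 2-fold, in triplicate. Cells were fixed with formaldehyde when control CPE was maximal, then stained with crystal violet and read at OD590. EC50 came from a 7-point four-parameter or sigmoidal fit.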

[8] = Selectivity index, ratio of CC50 for monkey LLC-MK2 cells to EC50 for Enterovirus A71; type: toxicity; conditions: read-out: Ratio CC50/EC50
Summary of the method: as §3, with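 “LLC-MK2” for “HeLa-RW”, “EV-A71” for “CVB3-H3”, “triplicate.” for “triplicate, with a 7-point fit.”, “formaldehyde-fixed,” for “fixed,”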

Structure (SMILES)	EC50 [1]	CC50 [2]	CC50 [3]	EC50 [4]	EC50 [5]	selectivity ratio [6]	EC50 [7]	selectivity ratio [8]
CC(C)n1ncc2c(C(=O)Nc3ccccc3F)cc(-c3ccccc3)nc21	> 25 µM	37.5 µM	> 200 µM	> 25 µM	4.5 µM	8.3	5.7 µM	> 35.1
CC(C)n1ncc2c(C(=O)Nc3ccc(F)cn3)cc(-c3cccs3)nc21	> 10 µM	37.5 µM	> 200 µM	> 10 µM	0.7 µM	53.6	1.2 µM	> 167
CC(C)n1ncc2c(NC(=O)c3cc(-c4cccs4)nc4c3cnn4C(C)C)cc(-c3cccs3)nc21	> 10 µM	–	–	> 10 µM	> 10 µM	–	> 10 µM	–
CC(C)n1ncc2c(C(=O)Nc3ccccc3S(N)(=O)=O)cc(-c3cccs3)nc21	> 25 µM	10 µM	25 µM	> 25 µM	2.6 µM	3.8	2.5 µM	10
CC(C)n1ncc2c(-c3nc4ccc(F)cc4o3)cc(-c3cccs3)nc21	> 10 µM	–	–	> 10 µM	> 10 µM	–	> 10 µM	–
CC(C)n1ncc2c(C(=O)Nc3ccccn3)cc(-c3ccccc3)nc21	> 25 µM	18.8 µM	12.5 µM	> 25 µM	1.6 µM	11.8	0.7 µM	17.9
CC(C)n1ncc2c(C(=O)Nc3ccc(F)cc3)cc(-c3cccs3)nc21	> 25 µM	> 200 µM	> 200 µM	> 25 µM	0.7 µM	> 286	0.9 µM	> 222
CC(C)n1ncc2c(C(=S)Nc3ccc(F)cc3)cc(-c3cccs3)nc21	> 10 µM	–	–	> 10 µM	> 10 µM	–	> 10 µM	–
CC(C)n1ncc2c(C(=O)Nc3ccc(C(F)(F)F)cc3)cc(-c3cccs3)nc21	> 25 µM	–	–	> 25 µM	> 25 µM	–	> 25 µM	–
CC(C)n1ncc2c(C(=O)Nc3ccncn3)cc(-c3ccsc3)nc21	> 10 µM	> 200 µM	> 200 µM	> 10 µM	1.2 µM	> 167	0.8 µM	> 250
CC(C)n1ncc2c(C(=O)Nc3ccc(S(N)(=O)=O)cc3)cc(-c3cccs3)nc21	> 10 µM	–	–	> 10 µM	> 10 µM	–	> 10 µM	–
CC(C)n1ccc2c(C(=O)Nc3ccccn3)cc(-c3cccs3)nc21	> 10 µM	18.8 µM	> 200 µM	> 10 µM	2.2 µM	8.5	1.2 µM	> 167
CC(C)n1ncc2c(C(=O)Nc3ccccc3F)cc(-c3cccnc3)nc21	> 25 µM	37.5 µM	50 µM	> 25 µM	7 µM	5.4	> 10 µM	–
CC(C)n1ncc2c(C(=O)Nc3cccc(S(N)(=O)=O)c3)cc(C3CC3)nc21	> 10 µM	–	–	> 10 µM	> 10 µM	–	> 10 µM	–
CC(C)n1ncc2c(C(=O)Nc3cccc(F)c3F)cc(-c3cccs3)nc21	> 25 µM	> 200 µM	75 µM	> 25 µM	2.7 µM	> 74.1	3 µM	25
CC(C)n1ncc2c(C(=O)Nc3ncccn3)cc(-c3ccsc3)nc21	> 10 µM	40 µM	50 µM	> 10 µM	1.2 µM	33.3	1.2 µM	41.7
CC(C)n1ccc2c(C(=O)Nc3ccc(F)cc3)cc(-c3cccs3)nc21	> 25 µM	> 200 µM	> 200 µM	> 25 µM	3.1 µM	> 64.5	> 25 µM	–
CC(C)n1ncc2c(C(=O)Nc3ccccc3C(F)(F)F)cc(-c3cccs3)nc21	> 10 µM	–	–	> 10 µM	> 10 µM	–	> 10 µM	–

Structure (SMILES)	EC50 [1]	CC50 [2]	CC50 [3]	EC50 [4]	EC50 [5]	selectivity ratio [6]	EC50 [7]	selectivity ratio [8]
CC(C)n1ncc2c(C(=O)Nc3ccccc3F)cc(-c3ccncc3)nc21	> 25 µM	37.5 µM	45 µM	> 25 µM	5.1 µM	7.4	> 10 µM	–
CC(C)n1ncc2c(C(=O)Nc3ccccc3F)cc(-c3ccccn3)nc21	> 25 µM	> 200 µM	100 µM	> 25 µM	6.9 µM	> 29	> 10 µM	–
CC(C)n1ncc2c(C(=N)Nc3cccnc3)cc(-c3cccs3)nc21	> 10 µM	–	–	> 10 µM	> 10 µM	–	> 10 µM	–
CC(C)n1cnc2c(C(=O)Nc3ccc(F)cc3)cc(-c3cccs3)nc21	> 10 µM	–	–	> 10 µM	> 10 µM	–	> 10 µM	–
CC(C)n1ncc2c(C(=O)Nc3ccncc3)cc(-c3ccsc3)nc21	> 10 µM	–	–	> 10 µM	> 10 µM	–	> 10 µM	–
CC(C)n1ncc2c(C(=O)Nc3ccc(F)cc3)nc(-c3cccs3)nc21	> 10 µM	–	–	> 10 µM	> 10 µM	–	> 10 µM	–
CC(C)n1ncc2c(C(=O)Nc3ccc(F)cc3Br)cc(-c3cccs3)nc21	> 10 µM	–	–	> 10 µM	> 10 µM	–	> 10 µM	–
CC(C)n1ncc2c(C(=N)Nc3ccc(F)cc3)cc(-c3cccs3)nc21	> 10 µM	–	–	> 10 µM	> 10 µM	–	> 10 µM	–
CC(C)n1ncc2c(C(=O)Nc3ccccc3F)cc(-c3nccs3)nc21	> 10 µM	–	–	> 10 µM	> 10 µM	–	> 10 µM	–
CC(C)n1nnc2c(C(=O)Nc3ccc(F)cc3)cc(-c3cccs3)nc21	> 10 µM	–	–	> 10 µM	> 10 µM	–	> 10 µM	–
CC(C)n1ncc2c(C(=O)Nc3ccc(F)c(F)c3)cc(-c3cccs3)nc21	> 10 µM	> 200 µM	> 200 µM	> 10 µM	1.3 µM	> 154	> 25 µM	–
CC(C)n1ncc2c(C(=O)Nc3cc(F)cc(F)c3)cc(-c3cccs3)nc21	> 10 µM	–	–	> 10 µM	> 10 µM	–	> 10 µM	–
CC(C)n1ncc2c(S(=O)(=O)Nc3ccc(F)cc3)cc(-c3cccs3)nc21	> 10 µM	–	–	> 10 µM	> 10 µM	–	> 10 µM	–
CC(C)n1ncc2c(NS(=O)(=O)c3ccc(F)cc3)cc(-c3cccs3)nc21	> 10 µM	–	–	> 10 µM	> 10 µM	–	> 10 µM	–
CC(C)n1ncc2c(C(=O)N(C)c3ccccn3)cc(-c3cccs3)nc21	> 10 µM	–	–	> 10 µM	> 25 µM	–	> 10 µM	–
CC(C)n1ncc2c(C(=O)Nc3ccccc3F)cc(-c3cnco3)nc21	> 10 µM	–	–	> 10 µM	> 10 µM	–	> 10 µM	–
CC(C)n1ccc2c(C(=O)Nc3ccncc3)cc(-c3cccs3)nc21	> 10 µM	–	–	> 10 µM	> 10 µM	–	> 10 µM	–
